# ChEMBL document CHEMBL3596177
# pIC50, pKi: −log10 of the molar value. The source made the active and inactive calls. The rule behind the calls is not given here.
# What was measured:
# [1] = Inhibition of Mycobacterium tuberculosis protein tyrosine phosphatase B expressed in Escherichia coli BL21/DE using pNPP substrate by spectrophotometry
# Procedure, shortened: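 His-tagged mPTPB from pET28b in E. coli BL21/DE3, purified on Ni-NTA. The assay ran at 25°C in 50 mM 3,3-dimethylglutarate pH 7.0 with 1 mM EDTA, ionic strength 0.15 M (NaCl). Enzyme was added last, the reaction was quenched after 10 min with NaOH, and A405 was read. IC50 was fitted as AI/A0 = IC50/(IC50+[I]).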
# [2] = test system: RAW264.7; experiment: Inhibition of Mycobacterium tuberculosis protein tyrosine phosphatase B transfected in mouse RAW264.7 cells assessed as reduction in AKT phosphorylation at 10 uM incubated for 1 hr followed by with IFNgamma stimulation for 1 hr by Western blotting method; assay type: cell-based
# Procedure, shortened: (§1)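 RAW264.7 mouse macrophages transfected with mPTPB, grown in DMEM with 10% FBS, penicillin/streptomycin, 37°C, 5% CO2. Cells were seeded at 4 x 10⁴ per well and treated next day with inhibitor for 1 h, then with IFN-γ (200 U/ml) for 1 h. They were washed with cold PBS and lysed on ice 30 min. Cleared lysates were Western blotted for phospho-Erk1/2 and phospho-Akt.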
# [3] = test system: RAW264.7; experiment: Inhibition of Mycobacterium tuberculosis protein tyrosine phosphatase B transfected in mouse RAW264.7 cells assessed as increase in ERK1/2 phosphorylation at 10 uM incubated for 1 hr followed by with IFNgamma stimulation for 1 hr by Western blotting method; assay type: cell-based; procedure, shortened: as §1
# [4] = target: Receptor-type tyrosine-protein phosphatase epsilon (Homo sapiens, UniProt P23469); experiment: Inhibition of human PTPepsilon using pNPP substrate by spectrophotometry
# [5] = Selectivity index, ratio of IC50 for human VHR to IC50 for Mycobacterium tuberculosis protein tyrosine phosphatase B
# [6] = Non-competitive inhibition of Mycobacterium tuberculosis protein tyrosine phosphatase B expressed in Escherichia coli BL21/DE using pNPP substrate by spectrophotometry based Lineweaver-Burk plot analysis
# [7] = target: T1, Laforin (Homo sapiens, UniProt O95278); experiment: Inhibition of human laforin using pNPP substrate by spectrophotometry
# T1 sequence (O95278 whole entry): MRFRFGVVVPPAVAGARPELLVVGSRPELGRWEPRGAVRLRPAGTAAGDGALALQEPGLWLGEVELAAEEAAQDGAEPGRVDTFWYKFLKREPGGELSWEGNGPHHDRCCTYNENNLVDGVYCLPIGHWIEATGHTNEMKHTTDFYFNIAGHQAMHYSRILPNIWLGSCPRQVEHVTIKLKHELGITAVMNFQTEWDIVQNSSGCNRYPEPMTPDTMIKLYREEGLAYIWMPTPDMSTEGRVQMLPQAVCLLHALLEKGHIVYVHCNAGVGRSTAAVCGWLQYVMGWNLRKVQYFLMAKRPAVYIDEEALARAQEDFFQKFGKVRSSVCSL
# [8] = Selectivity index, ratio of IC50 for human SHP2 to IC50 for Mycobacterium tuberculosis protein tyrosine phosphatase B
# [9] = Selectivity index, ratio of IC50 for human PTP-Meg2 to IC50 for Mycobacterium tuberculosis protein tyrosine phosphatase B
# [10] = target: T2, Receptor-type tyrosine-protein phosphatase C (Homo sapiens, UniProt P08575); experiment: Inhibition of human CD45 using pNPP substrate by spectrophotometry
# T2 sequence (P08575 whole entry): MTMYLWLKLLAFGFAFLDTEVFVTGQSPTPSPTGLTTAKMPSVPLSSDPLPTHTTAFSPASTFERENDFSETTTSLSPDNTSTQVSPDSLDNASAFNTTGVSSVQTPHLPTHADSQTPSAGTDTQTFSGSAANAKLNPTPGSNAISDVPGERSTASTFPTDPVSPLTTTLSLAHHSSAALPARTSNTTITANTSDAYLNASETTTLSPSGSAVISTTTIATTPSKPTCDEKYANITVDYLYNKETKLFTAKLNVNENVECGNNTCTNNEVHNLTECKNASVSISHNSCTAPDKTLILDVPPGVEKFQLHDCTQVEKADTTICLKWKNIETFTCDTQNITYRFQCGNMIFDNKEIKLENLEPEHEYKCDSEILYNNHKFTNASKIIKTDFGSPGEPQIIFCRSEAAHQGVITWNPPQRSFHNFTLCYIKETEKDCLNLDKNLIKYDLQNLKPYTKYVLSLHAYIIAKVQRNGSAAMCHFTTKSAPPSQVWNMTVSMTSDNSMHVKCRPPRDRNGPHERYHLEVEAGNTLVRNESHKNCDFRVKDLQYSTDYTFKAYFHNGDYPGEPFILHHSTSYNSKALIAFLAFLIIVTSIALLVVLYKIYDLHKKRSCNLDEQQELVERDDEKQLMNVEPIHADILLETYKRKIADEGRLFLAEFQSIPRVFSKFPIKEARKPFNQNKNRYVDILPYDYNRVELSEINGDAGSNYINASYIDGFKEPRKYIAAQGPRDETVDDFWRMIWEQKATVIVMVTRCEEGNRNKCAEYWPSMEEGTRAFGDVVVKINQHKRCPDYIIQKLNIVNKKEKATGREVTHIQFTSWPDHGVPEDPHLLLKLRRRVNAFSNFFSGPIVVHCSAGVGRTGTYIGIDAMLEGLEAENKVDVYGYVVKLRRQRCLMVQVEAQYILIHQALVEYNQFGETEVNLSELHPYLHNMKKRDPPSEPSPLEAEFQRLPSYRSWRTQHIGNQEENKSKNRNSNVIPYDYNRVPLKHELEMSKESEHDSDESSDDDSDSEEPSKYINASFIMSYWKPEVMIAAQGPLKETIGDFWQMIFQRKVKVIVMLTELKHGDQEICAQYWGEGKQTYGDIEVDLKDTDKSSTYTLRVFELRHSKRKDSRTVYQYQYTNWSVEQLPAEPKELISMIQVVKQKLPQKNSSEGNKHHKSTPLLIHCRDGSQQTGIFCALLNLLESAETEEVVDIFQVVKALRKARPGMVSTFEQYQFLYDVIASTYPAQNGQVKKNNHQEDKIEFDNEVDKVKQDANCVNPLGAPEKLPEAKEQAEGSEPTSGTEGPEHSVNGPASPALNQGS
# [11] = target: T3, Tyrosine-protein phosphatase non-receptor type 9 (Homo sapiens, UniProt P43378); experiment: Inhibition of human PTP-Meg2 using pNPP substrate by spectrophotometry
# T3 sequence (P43378 whole entry): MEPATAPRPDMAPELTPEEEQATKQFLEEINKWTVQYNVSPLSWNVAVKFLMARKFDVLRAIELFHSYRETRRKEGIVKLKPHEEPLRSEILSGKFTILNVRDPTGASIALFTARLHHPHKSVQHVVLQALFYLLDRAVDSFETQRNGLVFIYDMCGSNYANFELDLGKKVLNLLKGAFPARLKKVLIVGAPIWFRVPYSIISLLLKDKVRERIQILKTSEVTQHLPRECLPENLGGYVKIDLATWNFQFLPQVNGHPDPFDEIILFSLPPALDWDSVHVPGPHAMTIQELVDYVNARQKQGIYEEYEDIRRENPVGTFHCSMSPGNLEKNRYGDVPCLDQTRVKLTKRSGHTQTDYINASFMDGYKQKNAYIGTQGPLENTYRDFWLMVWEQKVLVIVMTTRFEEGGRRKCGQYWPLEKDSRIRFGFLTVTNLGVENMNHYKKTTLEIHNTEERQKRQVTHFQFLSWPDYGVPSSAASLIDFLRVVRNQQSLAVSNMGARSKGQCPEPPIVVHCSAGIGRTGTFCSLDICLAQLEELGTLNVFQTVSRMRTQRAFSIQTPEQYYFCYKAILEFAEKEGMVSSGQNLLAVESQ
# [12] = Selectivity index, ratio of IC50 for human CD45 to IC50 for Mycobacterium tuberculosis protein tyrosine phosphatase B
# [13] = target: Dual specificity protein phosphatase 3 (Homo sapiens, UniProt P51452); experiment: Inhibition of human VHR using pNPP substrate by spectrophotometry
# [14] = Selectivity index, ratio of IC50 for human PTP1B to IC50 for Mycobacterium tuberculosis protein tyrosine phosphatase B
# [15] = test system: RAW264.7; experiment: Inhibition of Mycobacterium tuberculosis protein tyrosine phosphatase B transfected in mouse RAW264.7 cells assessed as increase in ERK1/2 phosphorylation at 5 and 10 uM incubated for 1 hr followed by with IFNgamma stimulation for 1 hr by Western blotting method; assay type: cell-based; procedure, shortened: as §1
# [16] = test system: RAW264.7; experiment: Inhibition of Mycobacterium tuberculosis protein tyrosine phosphatase B transfected in mouse RAW264.7 cells assessed as reduction in AKT phosphorylation at 5 and 10 uM incubated for 1 hr followed by with IFNgamma stimulation for 1 hr by Western blotting method; assay type: cell-based; procedure, shortened: as §1
# [17] = target: T4, Tyrosine-protein phosphatase non-receptor type 11 (Homo sapiens, UniProt Q06124); experiment: Inhibition of human SHP2 using pNPP substrate by spectrophotometry
# T4 sequence (Q06124 whole entry): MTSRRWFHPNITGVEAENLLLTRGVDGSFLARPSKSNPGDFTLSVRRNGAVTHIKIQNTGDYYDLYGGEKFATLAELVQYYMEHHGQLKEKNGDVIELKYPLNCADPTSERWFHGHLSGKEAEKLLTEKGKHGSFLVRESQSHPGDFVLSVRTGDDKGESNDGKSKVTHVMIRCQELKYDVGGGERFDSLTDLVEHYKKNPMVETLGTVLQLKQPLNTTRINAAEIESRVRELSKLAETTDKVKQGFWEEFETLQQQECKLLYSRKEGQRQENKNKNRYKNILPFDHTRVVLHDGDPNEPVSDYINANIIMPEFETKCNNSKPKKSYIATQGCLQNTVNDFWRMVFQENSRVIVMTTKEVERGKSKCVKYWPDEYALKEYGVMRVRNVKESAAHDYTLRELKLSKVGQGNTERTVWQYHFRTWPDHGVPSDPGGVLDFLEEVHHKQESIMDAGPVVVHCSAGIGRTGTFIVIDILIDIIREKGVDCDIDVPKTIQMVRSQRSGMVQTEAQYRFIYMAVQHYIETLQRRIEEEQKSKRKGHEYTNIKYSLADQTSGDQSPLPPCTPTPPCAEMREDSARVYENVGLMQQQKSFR
# [18] = target: Tyrosine-protein phosphatase non-receptor type 6 (Homo sapiens, UniProt P29350); experiment: Inhibition of human SHP1 using pNPP substrate by spectrophotometry
# [19] = Selectivity index, ratio of IC50 for human SHP1 to IC50 for Mycobacterium tuberculosis protein tyrosine phosphatase B
# [20] = Selectivity index, ratio of IC50 for human PTPepsilon to IC50 for Mycobacterium tuberculosis protein tyrosine phosphatase B
# [21] = Selectivity index, ratio of IC50 for human laforin to IC50 for Mycobacterium tuberculosis protein tyrosine phosphatase B
# [22] = target: T5, Tyrosine-protein phosphatase non-receptor type 1 (Homo sapiens, UniProt P18031); experiment: Inhibition of human PTP1B using pNPP substrate by spectrophotometry
# T5 sequence (P18031 whole entry): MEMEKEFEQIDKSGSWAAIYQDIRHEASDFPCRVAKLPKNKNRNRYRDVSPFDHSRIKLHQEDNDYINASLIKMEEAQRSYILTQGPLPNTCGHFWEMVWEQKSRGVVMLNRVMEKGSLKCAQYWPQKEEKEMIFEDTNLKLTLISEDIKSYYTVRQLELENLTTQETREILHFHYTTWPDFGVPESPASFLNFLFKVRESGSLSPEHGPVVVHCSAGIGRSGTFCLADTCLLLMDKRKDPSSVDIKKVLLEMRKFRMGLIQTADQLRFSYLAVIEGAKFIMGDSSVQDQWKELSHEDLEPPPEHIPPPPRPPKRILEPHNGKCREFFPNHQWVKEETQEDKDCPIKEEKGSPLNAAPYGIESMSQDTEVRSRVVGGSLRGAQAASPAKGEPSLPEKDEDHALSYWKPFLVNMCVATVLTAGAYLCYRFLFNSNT
# Dual specificity protein phosphatase 3, sequence (P51452 whole entry): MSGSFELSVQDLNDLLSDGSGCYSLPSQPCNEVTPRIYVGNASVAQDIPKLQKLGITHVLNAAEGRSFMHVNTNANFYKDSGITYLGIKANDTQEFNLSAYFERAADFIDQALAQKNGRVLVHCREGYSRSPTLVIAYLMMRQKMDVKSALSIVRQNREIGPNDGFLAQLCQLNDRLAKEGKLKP
# Tyrosine-protein phosphatase non-receptor type 6, sequence (P29350 whole entry): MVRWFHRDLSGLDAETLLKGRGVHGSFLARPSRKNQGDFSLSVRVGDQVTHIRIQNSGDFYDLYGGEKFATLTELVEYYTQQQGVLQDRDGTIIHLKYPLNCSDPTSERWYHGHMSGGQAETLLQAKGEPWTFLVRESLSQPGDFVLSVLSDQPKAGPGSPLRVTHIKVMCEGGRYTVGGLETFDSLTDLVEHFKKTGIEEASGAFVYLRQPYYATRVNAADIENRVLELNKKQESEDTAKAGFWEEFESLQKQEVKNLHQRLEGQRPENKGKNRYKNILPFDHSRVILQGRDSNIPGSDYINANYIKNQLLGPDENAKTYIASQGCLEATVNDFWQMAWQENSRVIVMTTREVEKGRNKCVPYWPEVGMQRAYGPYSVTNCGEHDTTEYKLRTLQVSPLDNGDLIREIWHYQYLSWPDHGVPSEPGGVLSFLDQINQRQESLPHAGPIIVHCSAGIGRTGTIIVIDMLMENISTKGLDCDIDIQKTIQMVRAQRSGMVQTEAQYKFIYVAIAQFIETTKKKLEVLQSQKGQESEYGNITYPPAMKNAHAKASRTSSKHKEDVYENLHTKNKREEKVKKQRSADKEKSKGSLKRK
# Receptor-type tyrosine-protein phosphatase epsilon, sequence (P23469 whole entry): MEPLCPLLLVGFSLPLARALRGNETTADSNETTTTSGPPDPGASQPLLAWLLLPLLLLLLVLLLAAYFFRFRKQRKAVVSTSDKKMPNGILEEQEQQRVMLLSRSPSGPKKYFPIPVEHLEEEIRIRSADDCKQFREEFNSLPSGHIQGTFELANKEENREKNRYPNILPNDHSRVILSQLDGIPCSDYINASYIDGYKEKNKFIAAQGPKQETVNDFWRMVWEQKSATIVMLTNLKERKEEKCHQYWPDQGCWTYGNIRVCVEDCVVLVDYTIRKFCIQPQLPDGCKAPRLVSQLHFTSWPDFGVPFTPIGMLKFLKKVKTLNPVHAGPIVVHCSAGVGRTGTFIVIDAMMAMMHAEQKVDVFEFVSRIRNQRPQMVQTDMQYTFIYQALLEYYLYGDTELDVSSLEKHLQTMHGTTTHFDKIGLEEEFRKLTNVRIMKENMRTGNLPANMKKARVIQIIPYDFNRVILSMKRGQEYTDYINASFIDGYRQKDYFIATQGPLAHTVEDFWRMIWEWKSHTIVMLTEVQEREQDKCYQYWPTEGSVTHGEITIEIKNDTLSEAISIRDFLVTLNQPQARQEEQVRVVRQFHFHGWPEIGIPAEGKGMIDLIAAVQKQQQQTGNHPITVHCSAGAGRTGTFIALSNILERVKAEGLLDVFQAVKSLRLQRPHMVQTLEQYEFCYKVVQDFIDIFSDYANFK
smiles,measurement,setting,value
O=C(O)c1cc2sc(Nc3cccc(Cl)c3)nc2cc1O,pIC50,[1],4.68
Cc1ccccc1Nc1nc2cc(O)c(C(=O)O)cc2s1,pIC50,[1],4.51
O=C(O)c1cc2[nH]c(-c3ccccc3)nc2cc1O,pIC50,[1],4.49
O=C(O)CN1CC(=O)Oc2cc(O)c(C(=O)O)cc21,pIC50,[1],< 4.00
Cc1cccc(Nc2nc3cc(O)c(C(=O)O)cc3s2)c1,pIC50,[1],4.82
CC(C)(C)c1ccc(Nc2nc3cc(O)c(C(=O)O)cc3s2)cc1,pIC50,[1],4.39
O=C(O)c1cc2sc(Nc3ccc(Cl)cc3)nc2cc1O,pIC50,[1],4.89
O=C(O)c1cc2sc(Nc3ccc([N+](=O)[O-])cc3)nc2cc1O,pIC50,[1],4.30
O=C(O)c1cc2[nH]c(=O)oc2cc1O,pIC50,[1],< 4.00
O=C(O)c1cc2sc(Nc3ccccc3Cl)nc2cc1O,pIC50,[1],4.52
O=C(O)c1cc2nc(-c3ccccc3)oc2cc1O,pIC50,[1],4.57
O=C(O)c1cc2sc(Nc3cccc4ccccc34)nc2cc1O,pIC50,[1],4.22
O=C(O)c1cc2sc(Nc3ccc(F)cc3)nc2cc1O,pIC50,[1],4.19
O=C(O)c1cc2sc(Nc3ccccc3)nc2cc1O,pIC50,[1],4.60
same,inhibition,[2],inactive
same,inhibition,[3],inactive
O=C(O)c1cc2nc(NCc3ccccc3)oc2cc1O,pIC50,[1],< 4.00
O=C(O)c1ccc2nc(Nc3ccccc3)sc2c1O,pIC50,[1],4.15
O=C(O)c1cc2sc(Nc3cccc(Br)c3)nc2cc1O,pIC50,[4],< 3.40
same,pIC50,[1],5.70
same,Ratio IC50,[5],> 20
same,pKi,[6],5.82
same,pIC50,[7],4.25
same,Ratio IC50,[8],> 20
same,Ratio IC50,[9],> 20
same,pIC50,[10],< 4.00
same,pIC50,[11],4.16
same,Ratio IC50,[12],> 20
same,pIC50,[13],4.37
same,Ratio IC50,[14],> 20
same,inhibition,[15],Dose-dependent effect
same,inhibition,[16],Dose-dependent effect
same,pIC50,[17],4.30
same,pIC50,[18],4.11
same,Ratio IC50,[19],> 20
same,Ratio IC50,[20],> 20
same,Ratio IC50,[21],> 20
same,pIC50,[22],4.19
O=C1COc2cc(O)c(C(=O)O)cc2N1,pIC50,[1],< 4.00
CCNc1nc2cc(C(=O)O)c(O)cc2o1,pIC50,[1],< 4.00
O=C(O)c1cc2sc(Nc3ccc(Cl)cc3Cl)nc2cc1O,pIC50,[1],5.30
